Results on 13 compounds are retold here after ChEMBL document CHEMBL4325839, “Design, synthesis and biological evaluations of quaternization harman analogues as potential antibacterial agents” (Eur J Med Chem, 2018).

In one series the test system is Escherichia coli. Briefly: Antibacterial activity against Escherichia coli CGMCC 1.1636 after 12 to 14 hrs by double dilution method. The class given is functional.
The next series relates to Bacillus subtilis. Put plainly: Antibacterial activity against Bacillus subtilis 769 after 12 to 14 hrs by double dilution method. In kind it is functional.
The subject of another series is Ralstonia solanacearum. Briefly: Antibacterial activity against Ralstonia solanacearum CGMCC 1.12711 measured after 12 to 14 hrs by double dilution method. The class given is functional. Summed up: (§1)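 Broth double-dilution MIC per NCCLS. Bacteria at 1×10^6 CFU/mL in Luria-Bertani medium. Compounds dissolved in DMSO as stock, then diluted in medium to 200, 100, 50, 25, 12.5, 6.25 and 3.125 nmol/mL (DMSO <0.5%); some also tested at 256–1 µg/mL. Incubated at 37 °C for 12–14 h. MIC read as lowest concentration giving visible growth inhibition.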

In series [1] the test system is Staphylococcus aureus. Briefly: Antibacterial activity against methicillin-resistant Staphylococcus aureus ATCC 43300 after 12 to 14 hrs by double dilution method. In kind it is functional. Summed up:
as §1

A short description of series [2]: Cytotoxicity against […] MARC145 cells assessed as cell viability at 8 ug/ml by MTT assay. In kind it is cell-based. To be noted: chlorocebus aethiops, read-out: Activity. A general note: Tetrazolium assays rely on reduction of a dye to a coloured formazan, in cell work by metabolically active cells.
A short description of series [3]: Cytotoxicity against human L02 cells assessed as cell viability at 8 ug/ml by MTT assay. In kind it is cell-based. To be noted: read-out: Activity. Summed up:
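MTT viability assay on normal cells (MARC 145 monkey kidney, L02 human hepatocyte) exposed to 8 µg/mL; MTT in PBS then 4 h at 37 °C, 5% CO2; formazan dissolved in DMSO with 15 min shaking; absorbance at 540 nm; viability = treated/untreated absorbance × 100%.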

Series [4] relates to Staphylococcus aureus. Put plainly: Antibacterial activity against Staphylococcus aureus CGMCC 1.8721 after 12 to 14 hrs by double dilution method. The class given is functional.
For the next series, the system named is Bacillus cereus. Briefly: Antibacterial activity against Bacillus cereus CGMCC 1.1846 after 12 to 14 hrs by double dilution method. In kind it is functional.
The test system of series [5] is Staphylococcus aureus. Put plainly: Antibacterial activity against methicillin-resistant Staphylococcus aureus after 48 hrs by broth microtube dilution method. The class given is functional.
The test system of series [6] is Staphylococcus aureus. Put plainly: Antibacterial activity against Staphylococcus aureus after 18 hrs. The class given is functional.
In series [7] the test system is Staphylococcus aureus. Briefly: Antibacterial activity against methicillin-resistant Staphylococcus aureus EMRSA15 after 24 hrs. To be noted: EMRSA15, 24 h. In kind it is functional.
Series [8] relates to Staphylococcus aureus. Briefly: Antibacterial activity against multidrug-resistant Staphylococcus aureus 1199B after 24 hrs. The class given is functional.
In series [9] the test system is Staphylococcus aureus. Put plainly: Antibacterial activity against multidrug-resistant Staphylococcus aureus XU212 after 24 hrs. The class given is functional. To be noted: XU212, 24 h.

Structures are written as SMILES. In brackets after ≈: the same amount, converted by molar mass.

Regarding `COC(=O)c1ccc(-c2c3[nH]c4ccc(OC)cc4c3cc[n+]2Cc2ccc(C(F)(F)F)cc2)cc1`, the MIC (as a rule, the least concentration at which growth counts as inhibited) was found to be 200 µM with Escherichia coli; 25 µM in the series on Bacillus subtilis; 25 µM in the series on Ralstonia solanacearum; 25 µM with Staphylococcus aureus [1]; 25 µM with Staphylococcus aureus [4]; 25 µM with Bacillus cereus. The viability at 8 ug/ml in series [2] was determined as 93.2%; in series [3], 71.6%.

On to `FC(F)(F)c1ccc(C[n+]2ccc3c([nH]c4ccccc43)c2-c2ccc3c(c2)OCO3)cc1`, for which the MIC came to 100 µM in the series on Escherichia coli; 25 µM in the series with Bacillus subtilis; 25 µM against Ralstonia solanacearum; 25 µM in the series with Staphylococcus aureus [1]; 25 µM with Staphylococcus aureus [4]; 50 µM in the series on Bacillus cereus. Further, the viability at 8 ug/ml in series [2] is 96.3%; in series [3], 85.7%.

In the case of `COC(=O)c1ccc(-c2c3[nH]c4ccc(OC)cc4c3cc[n+]2Cc2ccc(Br)cc2)cc1`, the MIC came out at 25 µM against Bacillus subtilis; 25 µM against Ralstonia solanacearum; 37.5 µM in the series on Staphylococcus aureus [1]; 25 µM in the series with Staphylococcus aureus [4]; 37.5 µM against Bacillus cereus. Further, the viability at 8 ug/ml in [2] worked out at 94.8%; in [3], 73.5%.

`Cc1ccc2[nH]c3c[n+](C)ccc3c2c1.[I-]` displayed an MIC against Staphylococcus aureus [5] of 4 µg/mL.

As for `FC(F)(F)c1ccc(C[n+]2ccc3c([nH]c4ccccc43)c2-c2ccco2)cc1`, the MIC against Escherichia coli is 50 µM; in the series with Bacillus subtilis it was 25 µM; in the series on Ralstonia solanacearum, 25 µM; in the series with Staphylococcus aureus [1] it was 25 µM; against Staphylococcus aureus [4] it was 25 µM; against Bacillus cereus, 50 µM. For the same compound, the viability at 8 ug/ml in [2] came to 87.1%; in series [3], 76.2%.

In the case of `Cc1nccc2c1[nH]c1ccccc12` [HARMAN], the MIC in the series on Staphylococcus aureus [6] amounted to 1000 µg/mL (≈ 5490 µM).

On to `O=c1ccc2nccc3c4ccccc4n1c23` [CANTHIN-6-ONE], for which the minimal inhibitory concentration (MIC) in the series on Staphylococcus aureus [7], with Staphylococcus aureus [8] and in the series with Staphylococcus aureus [9] was 8 to 64 µg/mL (≈ 36.3 to 291 µM) in each case.

Regarding `COc1ccc2[nH]c3c(-c4ccccn4)[n+](Cc4ccc(C(F)(F)F)cc4)ccc3c2c1`, the MIC is > 200 µM against Escherichia coli; 100 µM in the series with Bacillus subtilis; 100 µM with Ralstonia solanacearum; 100 µM in the series with Staphylococcus aureus [1]; 100 µM with Staphylococcus aureus [4]; 200 µM with Bacillus cereus.

In the case of `c1ccc(C[n+]2ccc3c([nH]c4ccccc43)c2-c2ccccn2)cc1`, the MIC against Escherichia coli, against Bacillus subtilis, in the series on Ralstonia solanacearum, against Staphylococcus aureus [1], against Staphylococcus aureus [4] and against Bacillus cereus was > 200 µM each time.

In the case of `c1ccc(-c2nccc3c2[nH]c2ccccc23)nc1`, the minimal inhibitory concentration (MIC) against Escherichia coli, in the series on Bacillus subtilis, in the series on Ralstonia solanacearum, against Staphylococcus aureus [1], in the series on Staphylococcus aureus [4] and against Bacillus cereus was > 200 µM in each case.

For the compound `COc1ccc2[nH]c3c(-c4ccco4)[n+](Cc4ccc(C(F)(F)F)cc4)ccc3c2c1`, the minimum inhibitory concentration (MIC) with Escherichia coli amounted to 50 µM; against Bacillus subtilis it was 25 µM; against Ralstonia solanacearum, 25 µM; in the series on Staphylococcus aureus [1] it was 25 µM; in the series with Staphylococcus aureus [4] it was 25 µM; in the series on Bacillus cereus, 50 µM. Moreover, the viability at 8 ug/ml turned out to be 88.5% in series [2] and 74.3% in [3].

In the case of `COC(=O)c1ccc(-c2c3[nH]c4ccccc4c3cc[n+]2Cc2ccc(C)cc2)cc1`, the minimum inhibitory concentration (MIC) turned out to be 200 µM with Escherichia coli; 50 µM against Bacillus subtilis; 50 µM in the series on Ralstonia solanacearum; 50 µM against Staphylococcus aureus [1]; 50 µM in the series with Staphylococcus aureus [4]; 100 µM with Bacillus cereus.

For `COc1ccc2[nH]c3c(-c4ccc5c(c4)OCO5)[n+](Cc4ccc(C)cc4)ccc3c2c1`, the minimal inhibitory concentration (MIC) was 200 µM against Escherichia coli; 25 µM with Bacillus subtilis; 25 µM against Ralstonia solanacearum; 25 µM against Staphylococcus aureus [1]; 25 µM with Staphylococcus aureus [4]; 50 µM in the series on Bacillus cereus. Further, the viability at 8 ug/ml in series [2] was found to be 98.5%; in series [3], 82.2%.
